Assay results collected from several papers.
Lines come from different studies, so protocols differ.
KDR: Vascular endothelial growth factor receptor 2 (KDR, Homo sapiens, UniProt P35968)
ATAD2 bromodomain: ATPase family AAA domain-containing protein 2, bromodomain (ATAD2, Homo sapiens, UniProt Q6PL18)
CDK16: Cyclin-dependent kinase 16 (CDK16, Homo sapiens, UniProt Q00536)
PADI1: Protein-arginine deiminase type-1 (PADI1, Homo sapiens, UniProt Q9ULC6)

With COc1ccc(NC(=O)c2c(Nc3ccccc3)sc(C#N)c2NC(=O)CNc2ccc([N+](=O)[O-])cc2)cc1 the remaining activity was 79.1% (KDR; enzyme activity, inhibitor; 1 µM).
Oc1ccc(-c2nc(-c3ccncc3)c(-c3ccc(F)cc3)[nH]2)cc1 gave a ΔTm of 0.05 °C (ATAD2 bromodomain; thermal stability, DSF; 10 µM).
Cn1c2c(Cl)c(Cl)ccc2c2cc(N)[nH]c(=O)c21 has a ΔTm of 0.3 °C (CDK16; thermal stability, DSF; 10 µM).
For N=C(CCl)NCCC[C@H](NC(=O)c1ccccc1)c1nn[nH]n1, the kinact/KI was 110 M⁻¹ s⁻¹ (PADI1; enzyme activity, inhibitor).
With COc1ccc(NC(=O)c2c(Nc3ccccc3)sc(C#N)c2NC(=O)CNc2ccc(Cl)cc2)cc1 the remaining activity was 29.6% (KDR; enzyme activity, inhibitor; 10 µM).
With Cc1cc2c(cc1N1C(=O)c3cccc4c(Cl)ccc(c34)C1=O)n(C)c(=O)n2C the ΔTm was 0 °C (ATAD2 bromodomain; thermal stability, DSF; 10 µM).
The remaining activity of Nc1ncnc2occ(-c3ccc(NC(=O)Nc4cc(C(F)(F)F)ccc4F)cc3)c12 is reported as 100% (Phosphatidylinositol 5-phosphate 4-kinase type-2 beta (PIP4K2B, Homo sapiens, UniProt P78356); enzyme activity, inhibitor; 20 µM).
The inhibition of CN(C)C1CCN(CC#Cc2nn(C3CCCC3)c3nc(NCc4ccccc4)ncc23)C1 (stereo not shown) is reported as 9% (Serine/threonine-protein kinase Nek4 (NEK4, Homo sapiens, UniProt P51957); enzyme activity, inhibitor, FRET; 0.1 µM).
The ΔTm of Cn1c2c(c3ccc(Cl)c(Cl)c31)C(C#N)C1(CCNCC1)NC2=O (racemic) is reported as 2.6 °C (CDK16; thermal stability, DSF; 10 µM).
COc1ccc(NC(=O)c2c(Nc3ccccc3)sc(C(=O)NN=Cc3ccc(Cl)cc3)c2NC(C)=O)cc1 gave a remaining activity of 83.7% (KDR; enzyme activity, inhibitor; 1 µM).
For CC(=O)NCCc1c[nH]c2ccc(O)cc12, the Km was 45.7 µM (Sulfotransferase 1C4 (SULT1C4, Homo sapiens, UniProt O75897); enzyme activity, substrate; pH 7).
The kinact/KI of CC(C)(C)n1nnc([C@H](CCCNC(=N)CF)NC(=O)c2ccc(-c3ccccc3)cc2)n1 is reported as 14.4 M⁻¹ s⁻¹ (PADI1; enzyme activity, inhibitor).
With Cn1c2c(Cl)c(Cl)ccc2c2cc[nH]c(=O)c21 the ΔTm was 0 °C (CDK16; thermal stability, DSF; 10 µM).
COc1ccc(NC(=O)c2c(Nc3ccccc3)sc(C(=O)NN=Cc3ccc(OC)c(O)c3)c2NC(C)=O)cc1 has a remaining activity of 99% (KDR; enzyme activity, inhibitor; 10 nM).
The remaining signal of Cc1ccc(C(=O)Nc2ccc(CN3CCN(C)CC3)c(C(F)(F)F)c2)cc1C#Cc1cnc2cccnn12 is reported as 100% (1-phosphatidylinositol 3-phosphate 5-kinase (PIKFYVE, Homo sapiens, UniProt Q9Y2I7); cell-free assay; 23.5 nM).
N=C(CF)NCCC[C@H](NC(=O)c1ccccc1)c1nn[nH]n1 has a kinact/KI of 5.75 M⁻¹ s⁻¹ (PADI1; enzyme activity, inhibitor).
With COc1ccc(NC(=O)c2c(Nc3ccccc3)sc(C#N)c2NC(=O)CNc2ccc(Br)cc2)cc1 the remaining activity was 66.2% (KDR; enzyme activity, inhibitor; 0.1 µM).
The kinact/KI of CC(C)(C)n1nnc([C@H](CCCNC(=N)CF)NC(=O)c2ccccc2)n1 is reported as 26.6 M⁻¹ s⁻¹ (PADI1; enzyme activity, inhibitor).
With COc1ccc(C=NNC(=O)c2sc(Nc3ccccc3)c(C(=O)Nc3ccc(OC)cc3)c2NC(C)=O)cc1 the remaining activity was 48.6% (KDR; enzyme activity, inhibitor; 10 µM).
For CC(C)(C)n1nnc([C@H](CCCNC(=N)CF)NC(=O)c2ccccc2C(=O)O)n1, the kinact/KI was 1670 M⁻¹ s⁻¹ (PADI1; enzyme activity, inhibitor).
CC[C@H]1OC(=O)[C@H](C)[C@@H](O[C@H]2C[C@@](C)(OC)[C@@H](O)[C@H](C)O2)[C@H](C)[C@@H](O[C@@H]2O[C@H](C)C[C@H](N(C)C)[C@H]2O)[C@](C)(O)C[C@@H](C)C(=O)[C@H](C)[C@@H](O)[C@]1(C)O has an Emax of 100% (Motilin receptor (MLNR, Homo sapiens, UniProt O43193); inositol phosphate, agonist, TR-FRET; AD293).
For COc1ccc(NC(=O)c2c(Nc3ccccc3)sc(C(=O)NN=Cc3cc(OC)c(OC)c(OC)c3)c2NC(C)=O)cc1, the remaining activity was 100% (KDR; enzyme activity, inhibitor; 10 nM).
For NCCCC[C@H](NC(=O)[C@@H]1CCCN1C(=O)[C@@H]1CSSC[C@H](N)C(=O)N[C@@H](Cc2ccc(O)cc2)C(=O)N[C@@H](Cc2ccccc2)C(=O)N[C@@H](CCC(N)=O)C(=O)N[C@@H](CC(N)=O)C(=O)N1)C(=O)NCC(N)=O, the Emax was roughly 100% (Vasopressin V1a receptor (AVPR1A, Homo sapiens, UniProt P37288); calcium signal, agonist; CHO-S).
With N=C(CCl)NCCC[C@H](NC(=O)c1ccc(-c2ccccc2)cc1)c1nn[nH]n1 the kinact/KI was 51.7 M⁻¹ s⁻¹ (PADI1; enzyme activity, inhibitor).
NC(=O)N/N=C/c1ccc([N+](=O)[O-])o1 has an inhibition of 31% (Glycogen synthase kinase-3 beta (GSK3B, Homo sapiens, UniProt P49841); enzyme activity, inhibitor, ADP detection; 100 µM).
